# Test results reported in ChEMBL document CHEMBL2086328, “¹⁸F-labeled 2-phenylquinoxaline derivatives as potential positron emission tomography probes for in vivo imaging of β-amyloid plaques” (Eur J Med Chem, 2012).
# Calls of active or inactive are those of the source. No cut-off for these calls is given here.
# Assays:
# [1] = target: Amyloid-beta precursor protein (Homo sapiens) (UniProt P05067); assay: Binding affinity to beta-amyloid in normal human brain at 1.85 MBq/[…] after 1 hr by thioflavin-S based autoradiography; conditions: 1.85 M, tested as the 18F-labelled form
# Method in brief: (§1)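 Paraffin human temporal-lobe sections (5 µm; AD case or control) deparaffinized through xylene and graded ethanol, then PBS (0.2 M, pH 7.4) for 30 min. Incubated with 18F tracer (1.85 MBq/200 µL), 1 h, room temperature; washed in 40% EtOH, rinsed in water; phosphor plate exposure 2 h.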
# [2] = target: Amyloid-beta precursor protein (Homo sapiens) (UniProt P05067); assay: Binding affinity to beta-amyloid in Alzheimer's disease patient brain at 1.85 MBq/[…] after 1 hr by thioflavin-S based autoradiography; conditions: 1.85 M, tested as the 18F-labelled form; method in brief: as §1
# [3] = species on record: Mus musculus; assay: Binding affinity to beta-amyloid in APPswe/PSEN1 transgenic C57BL6 mouse model brain at 1.85 MBq/[…] after 1 hr by thioflavin-S based autoradiography; conditions: 1.85 M, tested as the 18F-labelled form
# Method in brief: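 Transgenic mouse brain sections deparaffinized, then incubated with 18F tracer (1.85 MBq/200 µL) for 1 h at room temperature. Washed in 40% EtOH, phosphor-imaged after 2 h exposure. Same sections then stained with 0.125% thioflavin-S in 10% EtOH for 3 min and imaged by fluorescence (excitation 405 nm, long-pass 505 nm).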
# [4] = Displacement of [125I]IMPY from amyloid beta (1 to 42) after 2 hrs by gamma counting
# Method in brief: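 Competition binding against [125I]IMPY (radiochemical purity >95%) on Aβ1-42 aggregates with 1% BSA solution; inhibitor 10^-4–10^-9.5 M; 37 °C, 2 h. Free and bound separated by vacuum filtration on GF/B filters, three PBS washes (0.02 M, pH 7.4, room temperature); filters gamma-counted. Three repeats; IC50 fitted, Ki from Cheng–Prusoff.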
# [5] = tested on: Spleen; assay: Biodistribution in ICR mouse spleen at 370 kBq, iv after 2 mins by gamma counting; assay type: ADME, organism-based; conditions: in vivo
# Method in brief: (§2)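 Male ICR mice (five weeks, 20–22 g), tail-vein injection of 18F tracer in 0.1 mL saline with 10% EtOH. Killed by decapitation at set times, n = 5 per time point. Organs removed, weighed and gamma-counted; %ID/g wet tissue from comparison with diluted aliquots of injected dose; mean ± SD.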
# [6] = tested on: Intestine; assay: Biodistribution in ICR mouse intestine at 370 kBq, iv after 10 mins by gamma counting; assay type: ADME, organism-based; conditions: in vivo; method in brief: as §2
# [7] = tested on: Heart; assay: Biodistribution in ICR mouse heart at 370 kBq, iv after 30 mins by gamma counting; assay type: ADME, organism-based; conditions: in vivo, 0.5 h; method in brief: as §2
# [8] = tested on: Brain; assay: Ratio of drug level in ICR mouse brain after 2 mins to ICR mouse brain after 60 mins at 370 kBq, iv; assay type: ADME, organism-based; conditions: in vivo
# Method in brief: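 Same intravenous study in ICR mice (370 kBq 18F tracer in saline/10% EtOH, n = 5 per time point). Ratio is brain %ID/g at 2 min divided by brain %ID/g at 60 min post-injection.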
# [9] = tested on: Lung; assay: Biodistribution in ICR mouse lung at 370 kBq, iv after 2 mins by gamma counting; assay type: ADME, organism-based; conditions: in vivo; method in brief: as §2
# [10] = tested on: Liver; assay: Biodistribution in ICR mouse liver at 370 kBq, iv after 60 mins by gamma counting; assay type: ADME, organism-based; conditions: in vivo, 1 h; method in brief: as §2
# [11] = tested on: Blood; assay: Biodistribution in ICR mouse blood at 370 kBq, iv after 2 mins by gamma counting; assay type: ADME, organism-based; conditions: in vivo; method in brief: as §2
# [12] = tested on: Bone; assay: Biodistribution in ICR mouse bone at 370 kBq, iv after 10 mins by gamma counting; assay type: ADME, organism-based, Bone element; conditions: in vivo; method in brief: as §2
# [13] = tested on: Heart; assay: Biodistribution in ICR mouse heart at 370 kBq, iv after 10 mins by gamma counting; assay type: ADME, organism-based; conditions: in vivo; method in brief: as §2
# [14] = tested on: Bone; assay: Biodistribution in ICR mouse bone at 370 kBq, iv after 60 mins by gamma counting; assay type: ADME, organism-based, Bone element; conditions: in vivo, 1 h; method in brief: as §2
# [15] = tested on: Liver; assay: Biodistribution in ICR mouse liver at 370 kBq, iv after 2 mins by gamma counting; assay type: ADME, organism-based; conditions: in vivo; method in brief: as §2
# [16] = tested on: Spleen; assay: Biodistribution in ICR mouse spleen at 370 kBq, iv after 30 mins by gamma counting; assay type: ADME, organism-based; conditions: in vivo, 0.5 h; method in brief: as §2
# [17] = tested on: Brain; assay: Biodistribution in ICR mouse brain at 370 kBq, iv after 10 mins by gamma counting; assay type: ADME, organism-based; conditions: in vivo; method in brief: as §2
# [18] = tested on: Lung; assay: Biodistribution in ICR mouse lung at 370 kBq, iv after 10 mins by gamma counting; assay type: ADME, organism-based; conditions: in vivo; method in brief: as §2
# [19] = tested on: Brain; assay: Biodistribution in ICR mouse brain at 370 kBq, iv after 30 mins by gamma counting; assay type: ADME, organism-based; conditions: in vivo, 0.5 h; method in brief: as §2
# [20] = tested on: Liver; assay: Biodistribution in ICR mouse liver at 370 kBq, iv after 30 mins by gamma counting; assay type: ADME, organism-based; conditions: in vivo, 0.5 h; method in brief: as §2
# [21] = tested on: Lung; assay: Biodistribution in ICR mouse lung at 370 kBq, iv after 60 mins by gamma counting; assay type: ADME, organism-based; conditions: in vivo, 1 h; method in brief: as §2
# [22] = tested on: Kidney; assay: Biodistribution in ICR mouse kidney at 370 kBq, iv after 2 mins by gamma counting; assay type: ADME, organism-based; conditions: in vivo; method in brief: as §2
# [23] = tested on: Intestine; assay: Biodistribution in ICR mouse intestine at 370 kBq, iv after 2 mins by gamma counting; assay type: ADME, organism-based; conditions: in vivo; method in brief: as §2
# [24] = tested on: Kidney; assay: Biodistribution in ICR mouse kidney at 370 kBq, iv after 10 mins by gamma counting; assay type: ADME, organism-based; conditions: in vivo; method in brief: as §2
# [25] = tested on: Lung; assay: Biodistribution in ICR mouse lung at 370 kBq, iv after 30 mins by gamma counting; assay type: ADME, organism-based; conditions: in vivo, 0.5 h; method in brief: as §2
# [26] = tested on: Stomach; assay: Biodistribution in ICR mouse stomach at 370 kBq, iv after 60 mins by gamma counting; assay type: ADME, organism-based; conditions: in vivo, 1 h; method in brief: as §2
# [27] = tested on: Stomach; assay: Biodistribution in ICR mouse stomach at 370 kBq, iv after 30 mins by gamma counting; assay type: ADME, organism-based; conditions: in vivo, 0.5 h; method in brief: as §2
# [28] = tested on: Stomach; assay: Biodistribution in ICR mouse stomach at 370 kBq, iv after 10 mins by gamma counting; assay type: ADME, organism-based; conditions: in vivo; method in brief: as §2
# [29] = tested on: Bone; assay: Biodistribution in ICR mouse bone at 370 kBq, iv after 2 mins by gamma counting; assay type: ADME, organism-based, Bone element; conditions: in vivo; method in brief: as §2
# [30] = tested on: Brain; assay: Biodistribution in ICR mouse brain at 370 kBq, iv after 2 mins by gamma counting; assay type: ADME, organism-based; conditions: in vivo; method in brief: as §2
# [31] = tested on: Bone; assay: Biodistribution in ICR mouse bone at 370 kBq, iv after 30 mins by gamma counting; assay type: ADME, organism-based, Bone element; conditions: in vivo, 0.5 h; method in brief: as §2
# [32] = tested on: Blood; assay: Biodistribution in ICR mouse blood at 370 kBq, iv after 10 mins by gamma counting; assay type: ADME, organism-based; conditions: in vivo; method in brief: as §2
# [33] = tested on: Intestine; assay: Biodistribution in ICR mouse intestine at 370 kBq, iv after 30 mins by gamma counting; assay type: ADME, organism-based; conditions: in vivo, 0.5 h; method in brief: as §2
# [34] = tested on: Spleen; assay: Biodistribution in ICR mouse spleen at 370 kBq, iv after 10 mins by gamma counting; assay type: ADME, organism-based; conditions: in vivo; method in brief: as §2
# [35] = tested on: Stomach; assay: Biodistribution in ICR mouse stomach at 370 kBq, iv after 2 mins by gamma counting; assay type: ADME, organism-based; conditions: in vivo; method in brief: as §2
# [36] = tested on: Intestine; assay: Biodistribution in ICR mouse intestine at 370 kBq, iv after 60 mins by gamma counting; assay type: ADME, organism-based; conditions: in vivo, 1 h; method in brief: as §2
# [37] = tested on: Brain; assay: Biodistribution in ICR mouse brain at 370 kBq, iv after 60 mins by gamma counting; assay type: ADME, organism-based; conditions: in vivo, 1 h; method in brief: as §2
# [38] = tested on: Kidney; assay: Biodistribution in ICR mouse kidney at 370 kBq, iv after 60 mins by gamma counting; assay type: ADME, organism-based; conditions: in vivo, 1 h; method in brief: as §2
# [39] = tested on: Heart; assay: Biodistribution in ICR mouse heart at 370 kBq, iv after 60 mins by gamma counting; assay type: ADME, organism-based; conditions: in vivo, 1 h; method in brief: as §2
# [40] = Lipophilicity, log D of the compound; assay type: physicochemical; conditions: octanol/water
# Method in brief: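 18F tracer (740 kBq) in 3 g n-octanol plus 3 g PBS (0.05 M, pH 7.4). Vortexed 3 min at room temperature, centrifuged 5 min at 3000 rpm; weighed samples from octanol and buffer layers counted.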
# [41] = tested on: Heart; assay: Biodistribution in ICR mouse heart at 370 kBq, iv after 2 mins by gamma counting; assay type: ADME, organism-based; conditions: in vivo; method in brief: as §2
# [42] = tested on: Liver; assay: Biodistribution in ICR mouse liver at 370 kBq, iv after 10 mins by gamma counting; assay type: ADME, organism-based; conditions: in vivo; method in brief: as §2
# [43] = tested on: Spleen; assay: Biodistribution in ICR mouse spleen at 370 kBq, iv after 60 mins by gamma counting; assay type: ADME, organism-based; conditions: in vivo, 1 h; method in brief: as §2
# [44] = tested on: Blood; assay: Biodistribution in ICR mouse blood at 370 kBq, iv after 60 mins by gamma counting; assay type: ADME, organism-based; conditions: in vivo, 1 h; method in brief: as §2
# [45] = tested on: Kidney; assay: Biodistribution in ICR mouse kidney at 370 kBq, iv after 30 mins by gamma counting; assay type: ADME, organism-based; conditions: in vivo, 0.5 h; method in brief: as §2
# [46] = tested on: Blood; assay: Biodistribution in ICR mouse blood at 370 kBq, iv after 30 mins by gamma counting; assay type: ADME, organism-based; conditions: in vivo, 0.5 h; method in brief: as §2
# Sequence of Amyloid-beta precursor protein (Homo sapiens) (P05067 whole entry): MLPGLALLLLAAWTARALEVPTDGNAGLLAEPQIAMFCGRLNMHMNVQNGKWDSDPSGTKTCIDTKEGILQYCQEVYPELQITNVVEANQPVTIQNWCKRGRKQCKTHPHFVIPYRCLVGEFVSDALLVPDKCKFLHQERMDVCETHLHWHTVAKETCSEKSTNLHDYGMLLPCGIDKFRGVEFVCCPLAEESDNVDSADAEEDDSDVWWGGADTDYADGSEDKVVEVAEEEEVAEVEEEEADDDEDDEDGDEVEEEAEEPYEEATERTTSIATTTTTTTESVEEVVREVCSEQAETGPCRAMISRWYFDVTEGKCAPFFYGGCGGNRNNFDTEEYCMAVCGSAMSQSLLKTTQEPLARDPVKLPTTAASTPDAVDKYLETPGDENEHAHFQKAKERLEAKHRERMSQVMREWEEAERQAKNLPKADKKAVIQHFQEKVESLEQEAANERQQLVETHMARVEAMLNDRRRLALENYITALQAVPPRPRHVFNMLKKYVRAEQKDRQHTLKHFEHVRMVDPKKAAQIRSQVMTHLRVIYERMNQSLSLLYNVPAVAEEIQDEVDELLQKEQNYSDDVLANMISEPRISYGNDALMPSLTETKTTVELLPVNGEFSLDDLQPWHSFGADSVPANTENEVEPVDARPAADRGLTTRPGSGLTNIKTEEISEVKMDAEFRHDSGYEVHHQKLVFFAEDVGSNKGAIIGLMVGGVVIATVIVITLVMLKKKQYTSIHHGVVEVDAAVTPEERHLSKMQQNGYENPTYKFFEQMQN
smiles,measurement,setting,value
CNc1ccc2nc(-c3ccc(OCCOCCOCCF)cc3)cnc2c1,Activity,[1],inactive
same,Activity,[2],Active
same,Activity,[3],Active
same,Ki,[4],5.3 nM
CNc1ccc2nc(-c3ccc(OCC[18F])cc3)cnc2c1,Drug uptake,[5],4.71 % ID/g
same,Drug uptake,[6],12.87 %ID
same,Drug uptake,[7],4.28 % ID/g
same,Ratio,[8],2.58
same,Drug uptake,[9],6.38 % ID/g
same,Drug uptake,[10],5 % ID/g
same,Drug uptake,[11],4.93 % ID/g
same,Drug uptake,[12],2.84 % ID/g
same,Drug uptake,[13],4.27 % ID/g
same,Drug uptake,[14],6.2 % ID/g
same,Drug uptake,[15],9.5 % ID/g
same,Drug uptake,[16],3.35 % ID/g
same,Drug uptake,[17],5.07 % ID/g
same,Drug uptake,[18],4.36 % ID/g
same,Drug uptake,[19],3.45 % ID/g
same,Drug uptake,[20],5.37 % ID/g
same,Drug uptake,[21],3.77 % ID/g
same,Drug uptake,[22],9.37 % ID/g
same,Drug uptake,[23],9.63 %ID
same,Drug uptake,[24],5.96 % ID/g
same,Drug uptake,[25],3.78 % ID/g
same,Drug uptake,[26],2.5 %ID
same,Drug uptake,[27],1.84 %ID
same,Drug uptake,[28],2.55 %ID
same,Drug uptake,[29],2.46 % ID/g
same,Drug uptake,[30],8.17 % ID/g
same,Drug uptake,[31],5.73 % ID/g
same,Drug uptake,[32],4.68 % ID/g
same,Drug uptake,[33],17.15 %ID
same,Drug uptake,[34],3.87 % ID/g
same,Drug uptake,[35],1.81 %ID
same,Drug uptake,[36],18.75 %ID
same,Drug uptake,[37],3.17 % ID/g
same,Drug uptake,[38],3.79 % ID/g
same,Drug uptake,[39],4.24 % ID/g
same,logD,[40],3.14
same,Drug uptake,[41],6.08 % ID/g
same,Drug uptake,[42],7.8 % ID/g
same,Drug uptake,[43],3.04 % ID/g
same,Drug uptake,[44],5.24 % ID/g
same,Drug uptake,[45],4.25 % ID/g
same,Drug uptake,[46],5.09 % ID/g
